# Measurements pooled from the literature.
# F2: Prothrombin (F2, Homo sapiens, UniProt P00734)
# HDAC6: Protein deacetylase HDAC6 (HDAC6, Homo sapiens, UniProt Q9UBN7)
# GRM7: Metabotropic glutamate receptor 7 (GRM7, Homo sapiens, UniProt Q14831)
# KCNK18: Potassium channel subfamily K member 18 (KCNK18, Homo sapiens, UniProt Q7Z418)
# MEP1B: Meprin A subunit beta (MEP1B, Homo sapiens, UniProt Q16820)
# PDE4D: 3',5'-cyclic-AMP phosphodiesterase 4D (PDE4D, Homo sapiens, UniProt Q08499)
# CDK7 with cyclin H: Cyclin-dependent kinase 7, with cyclin H (CDK7, Homo sapiens, UniProt P50613)
# Dihydroorotate dehydrogenase, mitochondrial, putative: Dihydroorotate dehydrogenase, mitochondrial, putative (Plasmodium vivax, UniProt A5K1N1)
Structure (SMILES),target,assay,setting,IC50 [nM]
COc1cc(/C=N/n2c(C)nc3ccc(C)cc3c2=O)ccc1OCc1ccccc1,F2,"enzyme activity, inhibitor",,26600
CCCON(Cc1ccc(C(=O)NO)cc1)C(=O)Nc1ccc(N(C)C)cc1,HDAC6,"enzyme activity, inhibitor, fluorescence",,22
COc1ccc(-c2nsc(NC(=O)[C@@H]3C[C@H]3C)c2C)cc1,GRM7,"calcium signal, antagonist",,> 12500
CCOC(=O)C1=C(C)NC(C)=C(C(=O)OC)C1c1cccc([N+](=O)[O-])c1 (stereo not drawn),KCNK18,"ion flux, inhibitor",,19800
O=C(CCN(Cc1ccc2c(c1)OCO2)Cc1ccc(Cl)cc1F)NO,MEP1B,"enzyme activity, inhibitor",,960
COc1ccc(C2=NN(C3CCCCCC3)C(=O)[C@@H]3CC=CC[C@H]23)cc1-c1ccc(C(N)=O)cc1 (relative stereo),PDE4D,"enzyme activity, inhibitor",,126
COc1cc(/C=N/n2c(C)nc3ccc(C)cc3c2=O)cc([N+](=O)[O-])c1O,F2,"enzyme activity, inhibitor",,210000
COCCOC(=O)C1=C(C)NC(C)=C(C(=O)OC(C)C)C1c1cccc([N+](=O)[O-])c1 (stereo not drawn),"Potassium channel subfamily K member 9 (KCNK9, Homo sapiens, UniProt Q9NPC2)","ion flux, inhibitor",,> 30000
O=c1cc(-c2ccc3c(c2)OCO3)oc2c1ccc1occc12,CDK7 with cyclin H,"enzyme activity, inhibitor, ADP detection",,> 100000
CC(C)C[C@H](NC(=O)[C@H]1O[C@@H]1C(=O)O)C(=O)NCCCCN=C(N)N,"Calpain-1 catalytic subunit (CAPN1, Homo sapiens, UniProt P07384)","enzyme activity, inhibitor",,30.9
Nc1ccc(-c2ccncc2)cc1NC(=O)N1CCCC1,HDAC6,"enzyme activity, inhibitor",,> 33300
COc1ccc(-c2nnc(-c3cc(OC(F)(F)F)ccc3-n3ccnc3)o2)cc1OC,GRM7,"calcium signal, antagonist",,600
COc1cc(/C=N/n2c(C)nc3ccc(Br)cc3c2=O)ccc1O,F2,"enzyme activity, inhibitor",,42500
COc1ccc(-c2noc(-c3cc(Cl)c(F)cc3-n3cncn3)n2)cc1OC,GRM7,"calcium signal, antagonist",,> 30000
CN(C)C/C=C/C(=O)Nc1ccc(C(=O)N2CC[C@@H](Nc3ncc(Cl)c(-c4c[nH]c5ccccc45)n3)C2)cc1,CDK7 with cyclin H,"enzyme activity, inhibitor, FRET",,6.33
CC(C)n1c(/C=C/C(O)CC(O)CC(=O)O)c(-c2ccc(F)cc2)c2ccccc21 (stereo not drawn),"3-hydroxy-3-methylglutaryl-coenzyme A reductase (HMGCR, Homo sapiens, UniProt P04035)","enzyme activity, inhibitor, absorbance",,173
CCCC[C@H](NC(=O)C1CN(C)C1)c1ncc(-c2cc3ccccc3nc2OC)[nH]1,HDAC6,"enzyme activity, inhibitor",,1100
COc1ccc2c(Oc3ccc4c(C(=O)Nc5ccccc5N)cccc4c3)ccnc2c1,"Potassium/sodium hyperpolarization-activated cyclic nucleotide-gated channel 4 (HCN4, Homo sapiens, UniProt Q9Y3Q4)","ion current, inhibitor",,> 10000
O=c1cc(-c2ccccc2)oc2c1ccc1ccccc12,CDK7 with cyclin H,"enzyme activity, inhibitor, ADP detection",,> 100000
Cc1nc2ccccc2n1Cc1nc(C(=O)NO)co1,HDAC6,"enzyme activity, inhibitor",,3710
Cc1cn([C@H]2C[C@H](N=[N+]=[N-])[C@@H](CO)O2)c(=O)[nH]c1=O,"Gag-Pol polyprotein, reverse transcriptase (gag-pol, Human immunodeficiency virus type 1 group M subtype B, UniProt P04585)","enzyme activity, inhibitor, ELISA",,12200
O=C1NC(=O)/C(=C/c2ccc(OCCNc3nc4c(cnn4C4CCCC4)c(=O)[nH]3)c(F)c2)S1,PDE4D,"enzyme activity, inhibitor",,495
O=C(CCN(Cc1ccncc1)Cc1ccc(Cl)c(O)c1F)NO,MEP1B,"enzyme activity, inhibitor",,703
C[C@@H]1O[C@H](OP(=O)(O)OP(=O)(O)OC[C@H]2O[C@@H](n3cnc4c(=O)[nH]c(N)nc43)[C@H](O)[C@@H]2O)[C@@H](F)[C@H](O)[C@@H]1O,"Alpha-(1,3)-fucosyltransferase 7 (FUT7, Homo sapiens, UniProt Q11130)",cell-free assay,,~2500
N#Cc1nc(NCc2cccc(-c3cn(S(=O)(=O)c4ccccc4)c4ccccc34)c2)c2ncn(CCCO)c2n1,"Cathepsin B-like cysteine protease (Trypanosoma brucei, UniProt Q6R7Z5)","enzyme activity, inhibitor",,> 15000
Cc1nc(Nc2ccc(S(F)(F)(F)(F)F)cc2)c2c(C(F)(F)F)noc2n1,"Dihydroorotate dehydrogenase, mitochondrial, putative","enzyme activity, inhibitor, absorbance",,66
O=C(CCN(Cc1cccnc1)Cc1ccc2c(c1)OCO2)NO,MEP1B,"enzyme activity, inhibitor",,9650
COC(=O)C1=C(C)NC(C)=C(C(=O)OCCN(C)Cc2ccccc2)C1c1cccc([N+](=O)[O-])c1 (stereo not drawn),KCNK18,"ion flux, inhibitor",,21900
OCc1ccc2c(c1C#Cc1ccc(O)cc1)C(c1ccc(O)cc1)(c1ccc(O)cc1)c1cc(O)ccc1-2,PDE4D,"enzyme activity, inhibitor",,267
NC(=O)c1cccc(-c2cccc(OC(=O)NC3CCCCC3)c2)c1,"Liver carboxylesterase 1 (CES1, Homo sapiens, UniProt P23141)","enzyme activity, inhibitor",,39
COc1ccc2cc(/C=N/n3c(C)nc4ccc(Br)cc4c3=O)ccc2c1,F2,"enzyme activity, inhibitor",,51900
CCOCc1nc(O)c(-c2nnc(Cc3ccc(Cl)cn3)o2)c(O)c1-c1c(OC)cccc1OC,"5-hydroxytryptamine receptor 1B (HTR1B, Homo sapiens, UniProt P28222)","ligand displacement, radioligand",,> 30000
COc1cc2c(NC3CCN(C)CC3)nc(N3CCCN(C)CC3)nc2cc1OCCCCCCN(C)C,"Histone-lysine N-methyltransferase EHMT2 (EHMT2, Homo sapiens, UniProt Q96KQ7)","enzyme activity, inhibitor",,1500
CC[C@@H](C(=O)Nc1ccc(C(N)=O)c(F)c1)n1cc(OC)c(-c2cc(Cl)ccc2-n2cc(C(F)(F)F)nn2)cc1=O,F2,"enzyme activity, inhibitor",,6600
Cc1nc(Nc2ccc(C)c(Cl)c2)c2c(C)noc2n1,"Dihydroorotate dehydrogenase, mitochondrial, putative","enzyme activity, inhibitor, absorbance",,260
O=C(N[C@@H](Cc1c[nH]c2ccccc12)C(=O)O)c1ccc(Cl)cc1,"Free fatty acid receptor 3 (FFAR3, Homo sapiens, UniProt O14843)","GTPγS binding, antagonist",cell membranes,> 31600
COc1ccc([C@@H]2CN(C(=O)[C@@H](O)CO)C[C@@]2(C)[C@@H](C)O)cc1OC1CN(c2ccc(C)cn2)C1,PDE4D,"enzyme activity, inhibitor",,0.14
CC(C)(C)n1nc(-c2cnc3cc(OC4CC4)ccc3c2)c(C(N)=O)c1N,"Mitogen-activated protein kinase 1 (MAPK1, Homo sapiens, UniProt P28482)",cell-free assay,,> 10000
Cc1nc2ccccc2n1Cc1c(F)c(F)c(C(=O)NO)c(F)c1F,HDAC6,"enzyme activity, inhibitor",,3500
COc1cc(/C=N/n2c(C)nc3ccc(Br)cc3c2=O)ccc1OCc1ccc(Cl)cc1,F2,"enzyme activity, inhibitor",,44900
Cc1nc(NC2CCc3cc(Cl)ccc3C2)c2c(C)noc2n1 (stereo not drawn),"Dihydroorotate dehydrogenase, mitochondrial, putative","enzyme activity, inhibitor, absorbance",,58
CN1CCN(c2ccc(Nc3ncc4cc(C#N)c(=O)n(C5CCCC5)c4n3)cc2)CC1,"Dual specificity protein kinase TTK (TTK, Homo sapiens, UniProt P33981)","enzyme activity, inhibitor",,66.8
